This passage reports folding enthalpy and Tm results from the array DNA melting data of Ke et al. (doi:10.1101/2024.01.08.574731).

The nature of series [1]: folding enthalpy; higher = less favourable; fluorescence melt of hairpins on a sequencing array, two-state fit. Particulars: sodium 0.088 M. In outline:
(§1)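 Cy3 signals were normalised both to pre-quench Cy3 and to control constructs. They came from library hairpins carrying annealed Cy3 and quencher oligos on a sequenced MiSeq flow cell, imaged in 50 mM Na-HEPES pH 8.0, 25 mM NaCl, in 2.5 °C steps up to 60 °C. Bootstrapped two-state fits gave melting temperature and folding enthalpy, and four replicates were combined by inverse variance. Fitted temperatures were then raised by 9.35 °C to match UV melts.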

A short description of series [2]: melting temperature; fluorescence melt of hairpins on a sequencing array, two-state fit, raised by 9.35 °C to match UV melts. To be noted: sodium 0.088 M. In outline: as §1

As to GATCCTTGGGAGGATC ((((((....)))))), the folding enthalpy in series [1] is -43.2 kcal/mol. In series [2], the Tm came to 53.2 °C.
As to GCAAAGCGAAAGCGCTGC (((..((....))..))), in series [1], the folding enthalpy was -16.9 kcal/mol. Moreover, in series [2], the Tm came to 57.4 °C.
As to GCCATCTCGAAAGAGGGC (((..(((....)))))), the folding enthalpy in series [1] is -35.2 kcal/mol. Further, the Tm in series [2] turned out to be 48.9 °C.
The like results for GGCCCTGCGAAAGCAGCC (((..(((....)))))) were, in that order, -8.71 kcal/mol and 36.9 °C.
In the case of GGCATAGGAAACTATGCC (((((((....))))))), the folding enthalpy in series [1] is -39.5 kcal/mol. The Tm in series [2] is 64.9 °C.
With GTGAATGGAAACATTTGC (..((((....))))..), the folding enthalpy in series [1] is -15.5 kcal/mol. Further, the Tm in series [2] stood at 31.4 °C.
The like results for GCATGCGGAAACGCGTGC (((.(((....))).))) were, in that order, -45.2 kcal/mol and 67.6 °C.
With GGACACGAAAGTGAGTCC ((((((....)))..))), the folding enthalpy in series [1] is -21 kcal/mol. Besides, the Tm in series [2] turned out to be 44.8 °C.
For GGCAACGGAAACATCGCC (((.(.(....).).))), in that order: -16.7 kcal/mol and 24.5 °C.
Regarding GCATTGGGAAACTGATGC ((((..(....)..)))), in series [1], the folding enthalpy is -30 kcal/mol. For the same sequence, the Tm in series [2] was 38.8 °C.
For GGATGCGGAAACGCACCC ((.((((....)))).)), in that order: -27.4 kcal/mol and 52.2 °C.
For GTCTTTGGAAACAGAGAC ((((.((....)).)))), in that order: -26 kcal/mol and 37.3 °C.
Turning to GTGATAGGAAACTGTCAC ((((.((....)).)))), in series [1], the folding enthalpy was -36.5 kcal/mol. For the same sequence, the Tm in series [2] is 45.7 °C.
The like results for GGTTGCGCGAAAGCGACC (((..(((....)))))) were, in that order, -18 kcal/mol and 42.8 °C.
Turning to CGCTCGGAAACGAAGCG ((((((....))).))), the folding enthalpy in series [1] was -29.5 kcal/mol. In addition, in series [2], the Tm worked out at 53.6 °C.
The like results for GTTTGTGGAAACATGAAC (((..((....))..))) were, in that order, -21.9 kcal/mol and 31.6 °C.
For GGGACCCGAAAGGGACCC (((.(((....))).))), in that order: -31.1 kcal/mol and 67 °C.
On to GAGTGAGGAAACTCGTTC ((..(((....)))..)), for which the folding enthalpy in series [1] was -11.8 kcal/mol. Moreover, in series [2], the Tm stood at 27.6 °C.
The like results for GTATTGGGAAACCGATAC ((((.((....)).)))) were, in that order, -35.7 kcal/mol and 43.6 °C.
For the sequence GCAAACGAAAGTTTGTGC ((((((....)))..))), the folding enthalpy in series [1] is -25.2 kcal/mol. Besides, in series [2], the Tm worked out at 52.8 °C.
For GCGACCTCTCGC ((((....)))), in that order: -18.6 kcal/mol and 46.9 °C.
For GCGATTCATCGC ((((....)))), in that order: -30.1 kcal/mol and 58.3 °C.
With GTTCACGCGAAAGCGAAC (((..(((....)))))), in series [1], the folding enthalpy was -10.2 kcal/mol. The Tm in series [2] was found to be 32.7 °C.
The like results for GTACCACGAAAGTGATAC (((.(((....))).))) were, in that order, -24.3 kcal/mol and 43.7 °C.
GACCTGAAAAGGTC (((((....))))): in series [1], the folding enthalpy is -27.9 kcal/mol. In addition, in series [2], the Tm stood at 59 °C.
Turning to GCGGATCCGAAAGGACGC (((..(((....)))))), the folding enthalpy in series [1] was -25.6 kcal/mol. Further, the Tm in series [2] was 53.3 °C.
For the sequence GGCATCCGAAAGGAGCC (((.(((....)))))), the folding enthalpy in series [1] is -42.6 kcal/mol. Also, the Tm in series [2] amounted to 55.6 °C.
For GAATAGCGAAAGCTTTC (((.(((....)))))), in that order: -11.6 kcal/mol and 33.7 °C.
The like results for GATCCCTCCGGGATC ((((((...)))))) were, in that order, -44.2 kcal/mol and 67.7 °C.
The like results for GATCAGTAGTCTGATC ((((((....)))))) were, in that order, -37 kcal/mol and 50.2 °C.
Take GATCGTCCTACGATC ((((((...)))))): the folding enthalpy in series [1] was -38.6 kcal/mol. Besides, the Tm in series [2] worked out at 56.5 °C.
On to GATCGTTGCTACGATC ((((((....)))))), for which the folding enthalpy in series [1] is -35.9 kcal/mol. Moreover, the Tm in series [2] stood at 56.3 °C.
Regarding GTCCAGGGAAACCTAGAC (((.(((....))).))), in series [1], the folding enthalpy was -19 kcal/mol. Also, the Tm in series [2] stood at 33.3 °C.
The like results for GGCGGTCCGAAAGGAGCC (((..(((....)))))) were, in that order, -17.7 kcal/mol and 46.6 °C.
On to GATCCTCGAGAGGATC ((((((....)))))), for which the folding enthalpy in series [1] is -42.7 kcal/mol. Besides, in series [2], the Tm came out at 56.8 °C.
As for GAAGTAGGAAACTACTCC (.(((((....))))).), the folding enthalpy in series [1] was -11.4 kcal/mol. For the same sequence, in series [2], the Tm was 32.5 °C.
The like results for GGAGACGAAAGTCACTCC ((((((....)))..))) were, in that order, -13.3 kcal/mol and 37.6 °C.
For GATCGCACAAGCGATC ((((((....)))))), in that order: -37 kcal/mol and 69.3 °C.
As to GTCTTTTCGAAAGAAGAC (((..(((....)))))), in series [1], the folding enthalpy is -18.7 kcal/mol. Besides, the Tm in series [2] worked out at 31.6 °C.
For GCAAGGCGAAAGCTCTGC (((..((....))..))), in that order: -21.5 kcal/mol and 43.7 °C.
Take GGGCTTCGAAAGAATCCC (((.(((....))).))): in series [1], the folding enthalpy was -33 kcal/mol. In addition, in series [2], the Tm is 46.4 °C.
As for GCGCTTGGAAACAGGTGC ((.(.((....)).).)), the folding enthalpy in series [1] is -28.5 kcal/mol. The Tm in series [2] came to 40.6 °C.
For GAACCGCGAAAGCGCTTC (((.(((....))).))), in that order: -10.6 kcal/mol and 35.1 °C.
The like results for GTCCGAGGAAACTTGGAC ((((.((....)).)))) were, in that order, -29.9 kcal/mol and 51 °C.
For the sequence GTCTGTCGAAAGACTGAC (((.(((....))).))), the folding enthalpy in series [1] is -39.4 kcal/mol. Besides, in series [2], the Tm was found to be 54.4 °C.
Regarding GTAGGCGGAAACGTCTGC (.((.((....)).)).), in series [1], the folding enthalpy is -23 kcal/mol. The Tm in series [2] was 41.6 °C.
For GTATCGCGAAAGCGCTAC (((.(((....))).))), in that order: -18.4 kcal/mol and 47.9 °C.
GTGGCTACGAAAGTACAC (((..(((....)))))): the folding enthalpy in series [1] was -11.3 kcal/mol. The Tm in series [2] stood at 32.9 °C.
The like results for GGACCGCCGAAAGGCTCC (((..(((....)))))) were, in that order, -10 kcal/mol and 32.2 °C.
Take GATCTTTCTAAAGATC ((((((....)))))): the folding enthalpy in series [1] was -37.7 kcal/mol. In addition, in series [2], the Tm came to 47.3 °C.
The like results for GAAGGGGAAACCCTTC ((((((....)))))) were, in that order, -28.6 kcal/mol and 53.8 °C.
Regarding CGCCGGCGGAAACGCGCG (((..(((....)))))), the folding enthalpy in series [1] was -21.1 kcal/mol. Moreover, the Tm in series [2] worked out at 51.5 °C.
The like results for GATCGCTTGGCGATC ((((((...)))))) were, in that order, -41.3 kcal/mol and 68.8 °C.
GATCGATACTTCGATC ((((((....)))))): in series [1], the folding enthalpy is -57.9 kcal/mol. In series [2], the Tm came to 53 °C.
In the case of GAAAGAGGAAACTCTTTC (((((((....))))))), the folding enthalpy in series [1] is -37.8 kcal/mol. Further, the Tm in series [2] was 51.2 °C.
Turning to GGATGGGGAAACCTATCC ((((.((....)).)))), the folding enthalpy in series [1] was -29.4 kcal/mol. Besides, in series [2], the Tm worked out at 47.2 °C.
For GTCGAAGGAAACTCCGAC ((((.((....)).)))), in that order: -27.6 kcal/mol and 42.1 °C.
The like results for GTGGAGCGAAAGCTTCAC (((.(((....))).))) were, in that order, -35.6 kcal/mol and 58.1 °C.
For GATCCCCGGCGGGATC ((((((....)))))), in that order: -37.8 kcal/mol and 55.7 °C.
As for GATCTGGCAACAGATC ((((((....)))))), the folding enthalpy in series [1] is -35 kcal/mol. In series [2], the Tm was found to be 57.6 °C.
For GGTCAGGGAAACCTGACC (((((((....))))))), in that order: -36.6 kcal/mol and 67.2 °C.
Regarding GATCTGCCATCAGATC ((((((....)))))), the folding enthalpy in series [1] is -46 kcal/mol. In addition, the Tm in series [2] is 49.4 °C.
For the sequence GTATCGGGAAACCGACAC ((.((((....)))).)), in series [1], the folding enthalpy is -19.5 kcal/mol. In addition, the Tm in series [2] was 39.3 °C.
Regarding GACTAACGAAAGTTCGTC (((.(((....))).))), the folding enthalpy in series [1] is -30.5 kcal/mol. Also, the Tm in series [2] came out at 42.5 °C.
The like results for GCGGAACCCGC ((((...)))) were, in that order, -20.8 kcal/mol and 53.8 °C.
Take GAGGGCGAAAGCCAACTC ((((((....)))..))): in series [1], the folding enthalpy was -13 kcal/mol. The Tm in series [2] came to 41.7 °C.
Regarding GATCTGCCTACAGATC ((((((....)))))), the folding enthalpy in series [1] was -41.8 kcal/mol. Moreover, the Tm in series [2] turned out to be 50.8 °C.
The like results for GTCTGAGGAAACTCAGGC (.(((((....))))).) were, in that order, -32.2 kcal/mol and 49.5 °C.
On to GAGTGCACGAAAGTGCTC (((..(((....)))))), for which, in series [1], the folding enthalpy was -7.52 kcal/mol. Also, in series [2], the Tm is 37.4 °C.
Take GCGGCCGAAAGGCTCGC ((((((....))).))): the folding enthalpy in series [1] was -23.5 kcal/mol. Also, the Tm in series [2] was 68.8 °C.
As to GTCACGGGAAACCGTAAC ((.((((....)))).)), the folding enthalpy in series [1] is -16.5 kcal/mol. Besides, the Tm in series [2] worked out at 36.1 °C.
As for GGCCGACGAAAGTCGCC (((.(((....)))))), the folding enthalpy in series [1] was -14.4 kcal/mol. Besides, the Tm in series [2] was determined as 60.2 °C.
The like results for GGTAAAGCGAAAGCTACC (((..(((....)))))) were, in that order, -19 kcal/mol and 44.8 °C.
CGCCAGAAATGGCG (((((....))))): the folding enthalpy in series [1] is -31.5 kcal/mol. Also, the Tm in series [2] was 66.4 °C.
